# Source: ChEMBL document CHEMBL1145087 (J Med Chem, 2003)
# Legend:
# Glucocorticoid receptor = target: T1, Glucocorticoid receptor (Homo sapiens, UniProt P04150)
# T1 sequence (P04150 whole entry): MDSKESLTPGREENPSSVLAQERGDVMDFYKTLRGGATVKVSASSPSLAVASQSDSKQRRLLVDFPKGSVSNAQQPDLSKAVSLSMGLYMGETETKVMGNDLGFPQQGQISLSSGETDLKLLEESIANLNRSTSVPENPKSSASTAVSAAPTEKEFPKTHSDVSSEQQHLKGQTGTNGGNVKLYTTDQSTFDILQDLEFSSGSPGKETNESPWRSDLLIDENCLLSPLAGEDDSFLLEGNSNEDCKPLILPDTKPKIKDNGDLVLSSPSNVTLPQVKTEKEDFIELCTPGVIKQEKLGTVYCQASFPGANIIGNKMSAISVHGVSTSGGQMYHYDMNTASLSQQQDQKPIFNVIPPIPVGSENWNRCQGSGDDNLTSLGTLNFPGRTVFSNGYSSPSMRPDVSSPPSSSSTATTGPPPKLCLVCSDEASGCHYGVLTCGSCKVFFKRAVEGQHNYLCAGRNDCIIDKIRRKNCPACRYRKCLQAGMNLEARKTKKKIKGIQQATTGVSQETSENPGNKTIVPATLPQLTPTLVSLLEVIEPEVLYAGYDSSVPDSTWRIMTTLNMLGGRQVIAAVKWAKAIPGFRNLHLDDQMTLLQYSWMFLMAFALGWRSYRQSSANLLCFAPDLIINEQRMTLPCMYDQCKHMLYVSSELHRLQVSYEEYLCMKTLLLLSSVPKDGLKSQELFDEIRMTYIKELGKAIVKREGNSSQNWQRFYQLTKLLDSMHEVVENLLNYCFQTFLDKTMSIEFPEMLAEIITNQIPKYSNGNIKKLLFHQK
# [1] = target: T2, Mineralocorticoid receptor (Homo sapiens) (UniProt P08235); test: Agonistic efficacy against human Mineralocorticoid receptor; assay type: functional
# T2 sequence (whole entry): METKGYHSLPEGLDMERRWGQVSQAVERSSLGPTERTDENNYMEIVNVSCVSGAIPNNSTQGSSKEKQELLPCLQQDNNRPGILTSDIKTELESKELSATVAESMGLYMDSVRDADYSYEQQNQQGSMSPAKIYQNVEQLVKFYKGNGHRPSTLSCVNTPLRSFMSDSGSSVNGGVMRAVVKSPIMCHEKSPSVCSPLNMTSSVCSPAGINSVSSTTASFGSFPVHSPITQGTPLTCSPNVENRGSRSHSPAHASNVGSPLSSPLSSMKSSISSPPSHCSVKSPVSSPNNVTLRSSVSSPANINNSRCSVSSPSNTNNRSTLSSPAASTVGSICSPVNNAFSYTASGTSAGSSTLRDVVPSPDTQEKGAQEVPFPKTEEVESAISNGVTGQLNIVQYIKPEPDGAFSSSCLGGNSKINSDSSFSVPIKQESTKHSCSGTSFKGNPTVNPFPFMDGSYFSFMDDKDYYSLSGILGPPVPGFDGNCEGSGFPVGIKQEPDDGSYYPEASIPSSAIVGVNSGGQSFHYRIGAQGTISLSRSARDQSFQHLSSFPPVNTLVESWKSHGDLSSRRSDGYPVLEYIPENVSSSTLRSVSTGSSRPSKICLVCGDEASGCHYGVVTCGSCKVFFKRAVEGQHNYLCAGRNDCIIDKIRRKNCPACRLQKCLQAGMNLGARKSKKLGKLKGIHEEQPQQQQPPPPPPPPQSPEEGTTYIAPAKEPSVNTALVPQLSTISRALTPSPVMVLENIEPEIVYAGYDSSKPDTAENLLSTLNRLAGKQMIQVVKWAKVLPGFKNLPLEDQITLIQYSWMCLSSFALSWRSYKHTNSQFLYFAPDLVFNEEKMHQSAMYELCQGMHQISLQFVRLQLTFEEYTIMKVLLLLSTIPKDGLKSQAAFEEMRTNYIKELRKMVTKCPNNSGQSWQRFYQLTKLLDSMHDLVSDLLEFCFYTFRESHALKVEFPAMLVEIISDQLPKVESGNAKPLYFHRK
# How it was run: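 Cell-based cotransfection assay for hMR in 96-well format. Agonist activity is read as normalized LUC expression. Efficacy is expressed relative to the maximal LUC response to aldosterone.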
# Androgen receptor = target: T3, Androgen receptor (Homo sapiens, UniProt P10275); test: biochemical
# T3 sequence (P10275 whole entry): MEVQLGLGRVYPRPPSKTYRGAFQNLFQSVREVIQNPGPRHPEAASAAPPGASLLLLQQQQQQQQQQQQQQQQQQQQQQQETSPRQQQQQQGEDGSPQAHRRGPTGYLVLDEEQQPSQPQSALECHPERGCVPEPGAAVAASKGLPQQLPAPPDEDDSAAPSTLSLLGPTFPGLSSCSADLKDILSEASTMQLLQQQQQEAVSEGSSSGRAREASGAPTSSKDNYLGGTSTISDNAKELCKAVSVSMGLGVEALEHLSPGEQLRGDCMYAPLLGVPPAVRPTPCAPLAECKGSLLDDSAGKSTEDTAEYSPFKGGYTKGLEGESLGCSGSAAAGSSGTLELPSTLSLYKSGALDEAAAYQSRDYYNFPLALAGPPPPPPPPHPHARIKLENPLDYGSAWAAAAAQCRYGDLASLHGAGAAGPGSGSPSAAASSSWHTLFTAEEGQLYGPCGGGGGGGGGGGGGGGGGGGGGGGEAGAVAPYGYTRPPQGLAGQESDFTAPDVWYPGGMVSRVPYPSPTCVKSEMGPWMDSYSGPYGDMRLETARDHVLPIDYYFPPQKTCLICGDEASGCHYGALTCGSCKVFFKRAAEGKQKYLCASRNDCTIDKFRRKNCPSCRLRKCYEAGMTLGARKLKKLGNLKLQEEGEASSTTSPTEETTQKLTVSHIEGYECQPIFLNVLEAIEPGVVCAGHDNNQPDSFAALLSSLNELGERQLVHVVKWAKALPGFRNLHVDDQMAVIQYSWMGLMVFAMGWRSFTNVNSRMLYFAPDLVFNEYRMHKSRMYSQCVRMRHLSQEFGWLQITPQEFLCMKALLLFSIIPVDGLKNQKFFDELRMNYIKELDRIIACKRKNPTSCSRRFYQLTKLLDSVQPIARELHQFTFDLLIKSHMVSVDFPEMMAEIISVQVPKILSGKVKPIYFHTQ
# Homo sapiens = species: Homo sapiens; test: Relative potency for human mineralocorticoid and progesterone receptors
IC50 (Glucocorticoid receptor),Efficacy [1],Ki (Androgen receptor),Ratio (Homo sapiens),Compound
0.297 µM,70%,0.96 µM,> 1000,CC1=CC(C)(C)Nc2ccc3c(c21)/C(=C/c1ccccc1C)Oc1c(F)cccc1-3
0.077 µM,50%,1.59 µM,167,CCc1ccccc1/C=C1\Oc2ccc(F)cc2-c2ccc3c(c21)C(C)=CC(C)(C)N3
0.25 µM,> 20%,1.46 µM,> 1000,CC1=CC(C)(C)Nc2ccc3c(c21)/C(=C/c1ccccc1)Oc1c(F)cccc1-3

Compound,IC50 (Glucocorticoid receptor),Efficacy [1],Ki (Androgen receptor),Ratio (Homo sapiens)
CC1=CC(C)(C)Nc2ccc3c(c21)/C(=C/c1ccncc1C)Oc1ccc(F)cc1-3,0.245 µM,71%,> 1 µM,511
CC1=CC(C)(C)Nc2ccc3c(c21)/C(=C/c1ccsc1)Oc1ccc(F)cc1-3,0.1 µM,63%,0.669 µM,> 1000
